# Source: PubChem BioAssay
# Rows were chosen to be rich in hits. Some 2.1% of all compounds tested hit in one or more screens of this group.
# ARNT TACC3 PPI: ARNT/TACC3 interaction disruption | inhibition, % at 9.99 µM | 390,000 tested, 0.66% active | Q9Y6A5 | AlphaScreen His-ARNT PAS-B/GST-TACC3 binding, luminescence; TACC3 fragment carries E629A point mutation;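 active = mean inhibition of replicates at least 50% and at least half of replicates each reaching 50%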
# RTF Ca sens inh: cardiac RTF calcium desensitization. P19429+P45379. IANBD-labeled cardiac RTF, Ca2+ fluorescence. inhibition, % at 7.15 µM. 340,000 tested, 0.12% active. AID 493244;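 active = inhibition above the mean inhibition of all tested compounds plus 3 SD, cut at about 17% in these data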;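 also: assay run at fixed EC70 calcium of 1.6 mM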
# cardiac RTF act: cardiac RTF calcium sensitization. P19429+P45379. IANBD-labeled TnC RTF fluorescence at EC20 calcium; 0% EC20 calcium, 100% full calcium. activation, % at 7.2 µM. 340,000 tested, 0.24% active. AID 493008;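 active = activation above the mean over all tested compounds plus 3 SD, cut at about 30% in these data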;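 also: rise in fluorescence read as greater calcium sensitivity of cardiac thin filaments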
# Mot1-301 SUMO: blocks SUMOylation pathway, rescuing yeast Mot1-301 growth. growth rescue, % at 18.8 µM. S. cerevisiae Mot1-301 growth rescue, ATP luminescence, 38.5C; percent above DMSO median, 100 means doubled. 320,000 tested, 1% active;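 active = every valid replicate shows activation above 250% relative to neutral control wells; inactive = the rest, any valid replicate at or below 250%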
# UCH37 inh: inhibitors of human deubiquitinating enzyme UCH37; 330,000 tested, 0.33% active; purified proteasome/UCH37, Ub-AMC cleavage fluorescence; AID 588478; inhibition, % (no concentration beside the values);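 active = mean inhibition over replicate wells above about 20%, limit read from the data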
# Target sequence (Q9Y5K5 whole entry, looked up): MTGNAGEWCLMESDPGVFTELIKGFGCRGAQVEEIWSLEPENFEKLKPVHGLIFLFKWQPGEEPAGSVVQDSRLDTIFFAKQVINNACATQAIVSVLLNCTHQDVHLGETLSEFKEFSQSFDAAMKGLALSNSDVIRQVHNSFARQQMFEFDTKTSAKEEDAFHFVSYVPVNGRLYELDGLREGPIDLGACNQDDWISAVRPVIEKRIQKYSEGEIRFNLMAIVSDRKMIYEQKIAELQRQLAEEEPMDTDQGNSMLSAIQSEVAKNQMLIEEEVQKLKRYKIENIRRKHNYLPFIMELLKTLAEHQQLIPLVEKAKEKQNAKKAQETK
#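 Material: Human UCH37 enzyme supplied as purified proteasome complex | Schedule: 30 min compound-proteasome preincubation then 25 min substrate reaction, room temperature | Detection: AMC fluorescence from Ub-AMC cleavage, excitation 355 nm, emission 460 nm | Benchmarks: Wells without proteasome as full block, compound-free enzyme plus substrate as uninhibited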
# Efflux pump inh: antifungal efflux pump inhibition, Nile Red retention. S. cerevisiae Candida pump triplex. inhibition, % at 10 µM. 330,000 tested, 0.44% active;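 active = plate passing quality check with inhibition over a set limit, or well fluorescence over plate mean plus 4 SD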;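 also: Nile Red retained in pooled yeast measured as flow cytometry median fluorescence; higher means more Nile Red kept so more efflux inhibition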
# A number is an active result; 0 = inactive; - = no result given; + = active, no number.
SMILES,ARNT TACC3 PPI,RTF Ca sens inh,cardiac RTF act,Mot1-301 SUMO,UCH37 inh,Efflux pump inh
COc1cc2[nH]c(=S)nc(NCCC(C)C)c2cc1OC,64,0,0,0,0,0
Cn1c(-c2ccc3c(c2)OCO3)cnc1NCc1cccc(Cl)c1,0,0,0,0,0,0
Cc1ccc(NS(=O)(=O)c2ccc3c(c2)C(=O)c2ccccc2C3=O)c(C)c1,0,0,0,0,0,0
CC(=O)C1C(c2cn(-c3ccccc3)nc2-c2cccs2)NC(=O)NC1(O)C(F)(F)F (stereo not drawn),47.0,0,0,0,0,0
CC1(C)SC2C(C(=O)O)N=C(Cc3ccccc3)N2C1C(=O)O (stereo not drawn),71,0,0,-,0,-
CCCc1cc(=O)oc2cc(OCC(=O)NC(Cc3ccc(Cl)cc3)C(=O)O)ccc12 (stereo not drawn),0,0,0,0,0,0
O=S(=O)(c1ccc(Br)cc1)N1CCCN(Cc2ccccc2F)CC1,0,0,0,0,0,6.8
Cc1ccc(CNC(=O)c2cc(-c3ccccc3)n(Cc3cc(C)no3)n2)cc1,0,0,0,0,24,0
C=CC1=C(C(=O)O)N2C(=O)[C@@H](NC(=O)/C(=N\O)c3csc(N)n3)[C@H]2SC1 (stereo in doubt),64.4,0,0,0,-,0
O=C(NN=C1CCC(=NNC(=O)c2ccccn2)CC1)c1ccccn1,66,0,0,-,0,-
O=C(NCCCC1CCCC1)C1CCC(=O)N(Cc2cccc(F)c2)C1 (stereo not drawn),0,0,0,0,0,0
Cc1nc2ccccn2c1C(=O)NN=C1CCCC1,20,0,0,0,0,0
O=C(Nc1ccccc1C(=O)Nc1ccccn1)c1ccc([N+](=O)[O-])cc1,0,0,0,0,0,0
Clc1ccc(N=c2ssnc2Cl)cc1,0,0,0,340,0,0
O=C(COC(=O)c1cc(S(=O)(=O)N2CCOCC2)ccc1O)Nc1cc(S(=O)(=O)N2CCCC2)ccc1Cl,0,0,0,352,0,0
Fc1ccc(C(CCNCc2ccccn2)c2ccc(Cl)cc2)cc1 (stereo not drawn),47.5,0,0,0,0,0
O=c1[nH]c(-c2ccccn2)nc(C(F)(F)F)c1Br,63,0,0,0,0,0
O=[N+]([O-])/C=C/c1cn(Cc2ccc(Cl)cc2)c2ccccc12,0,0,0,0,20,0
CC(/C=C/c1ccccc1)=NNC(=O)CSc1ccccn1,-,-,-,-,0,-
Cc1ccc(S(=O)(=O)NN=Cc2cccs2)cc1,-,-,-,-,0,-
c1ccc(C2=Nn3c(nnc3-c3ccncc3)SC2)cc1,0,0,0,0,-,0
Oc1ccc(COCc2ccccc2)c2cccnc12,80,0,0,0,0,0
Cc1cc(-c2ccc(N=Nc3c(S(=O)(=O)O)cc4cc(S(=O)(=O)O)cc(N)c4c3O)c(C)c2)ccc1N=Nc1c(S(=O)(=O)O)cc2cc(S(=O)(=O)O)cc(N)c2c1O,-,-,-,0,-,0
COc1cccc(SCc2noc(C(=O)NCCN(C)C)c2C(=O)NCCN(C)C)c1,0,0,0,0,32,0
COc1ccc(CNC(=O)C[C@@H]2CC[C@H]3[C@@H](COc4ccc(NC(=O)C5CC5)cc4C(=O)N3C)O2)cc1,+,-,-,-,-,-
SMILES,ARNT TACC3 PPI,RTF Ca sens inh,cardiac RTF act,Mot1-301 SUMO,UCH37 inh,Efflux pump inh
COc1ccc(-c2cc(C(F)(F)F)c(C#N)c(SCC(=O)O)n2)cc1OC,-,-,-,304,0,0
Cn1cccc1/C=C1\SC(=S)N(NC(=O)c2ccccc2O)C1=O,0,0,0,0,0,0
O=C(/C=C/c1ccccc1)c1ccc2c(c1)OCO2,0,0,0,0,0,0
Oc1ccc(CN2CCCCC2)c2cccnc12,80,0,0,0,0,0
CNCCCNC(=O)c1ccc(C=NO)nc1,-,-,-,-,0,-
C/C=C/c1ccc([C@@H]2[C@H](CO)N(Cc3ccccn3)[C@H]2CNC(C)=O)cc1,37,-,-,-,-,-
CCCCOC(=O)c1ccccc1N1C(=O)C2C3CCC(C3)C2C1=O (stereo not drawn),0,0,0,0,0,0
Cc1ccc(S(=O)(=O)NNC(=O)C(=O)NNc2ccccn2)cc1,63,0,0,0,0,0
OC12CCCCC1C(c1ccc3c(c1)OCO3)N(Cc1ccc(F)cc1)CC2 (stereo not drawn),0,0,0,0,29,0
O=C(c1ccc(-n2cnnn2)cc1)N1CCOCC1,0,0,0,303,0,0
O=C(NN=Cc1cccc(O)c1)c1ccc(COc2ccc3c(c2)CCC3)o1,-,-,-,-,0,-
Cc1cc(=O)[nH]c(NN=Cc2cc(Br)ccc2O)n1,64,0,0,-,-,-
O=C1/C(=C\c2cccc(O)c2O)SC(=S)N1Cc1ccccc1,0,0,0,0,-,0
CC(=NNC(=O)c1ccc(C)cc1)c1c(C)[nH]n(-c2ccccc2)c1=O,-,-,-,-,0,-
COC1=CC(=O)C(O)=C(CCCCCCCC=CCCCCCCCC2=C(O)C(=O)C=C(OC)C2=O)C1=O,-,-,-,-,0,-
Cc1cc(NC(=O)c2cccnc2Cl)ccc1NC(=O)c1cc2ccccc2o1,0,0,0,0,0,0
CCC(=NN=C(CC)c1ccccc1)c1ccccc1,-,-,-,-,0,-
CCCOCc1ccc(O)c2ncccc12,0,0,0,0,0,0
Cc1ccccc1NC1(C#N)C(=O)Nc2ccccc21 (stereo not drawn),-,0,0,347.9,0,0
CN1C(C(=O)NCc2cccc(C(F)(F)F)c2)CC2Cn3c(nc4cc(Cl)c(Cl)cc43)C21 (stereo not drawn),0,0,0,277,0,0
CCN1C(=O)/C(=C\N2CCN(C(=O)c3ccco3)CC2)SC1=S,0,0,0,0,0,0
CCOC(=O)c1cc(C#N)c(SCC(=O)c2cc(C#N)c(SC)nc2C)[nH]c1=O,0,0,58,0,0,0
CN1c2ccsc2C(O)=C(C(=S)Nc2ccccc2)S1(=O)=O,0,0,0,0,21,0
CCN(CC)c1ccc(/C=N/NC(=O)c2c(Cl)cnn2C)c(O)c1,66,0,0,0,-,0
O=c1c2cnn(-c3ccccc3)c2nnn1N=Cc1cccnc1,-,-,-,-,0,-
SMILES,ARNT TACC3 PPI,RTF Ca sens inh,cardiac RTF act,Mot1-301 SUMO,UCH37 inh,Efflux pump inh
S=c1[nH]nc(-c2ccccn2)n1N=Cc1cccc(Cl)c1,-,-,-,-,0,-
COc1ccc(C(=O)NNC(=O)c2ccccc2[N+](=O)[O-])cc1[N+](=O)[O-],0,0,0,0,0,0
Cc1ccc(/C(=N/Nc2ncnc3ccccc23)C(=O)O)cc1,60.8,0,0,0,-,0
C=CCn1c(SCc2nc3c(c(=O)[nH]c(=O)n3CCCC)n2CCC)nnc1-c1ccccc1,0,0,0,0,29.4,0
C(=Nn1cnnc1)c1ccccn1,-,-,-,-,0,-
CC(C)CC1C(C#N)=C(N)SC(N)=C1C#N,0,0,42,0,0,0
CCOC(=O)c1[nH]c(C)c(/C(O)=C2\C(=O)C(=O)N(CCN(C)C)C2c2ccncc2)c1C (stereo not drawn),0,0,0,0,29,0
CC1(C(=O)OCC(=O)Nc2nnc(-c3ccccc3)o2)CC1(Cl)Cl (stereo not drawn),48.8,0,0,0,0,0
COc1cc(/C=C2/SC(=Nc3ccc(O)cc3)NC2=O)ccc1O,0,0,0,0,0,0
CCc1ccc(-c2cc(C(=O)NN=Cc3c[nH]c4ccccc34)[nH]n2)cc1,-,-,-,-,0,-
COc1ccc(C(=O)N2CCN(c3nnnn3-c3ccccc3)CC2)cc1OC,0,0,0,0,0,0
O=C(CC(c1ccccc1)c1ccccc1)Nc1ccc(Cl)cn1,0,0,0,-,33.9,0
